Where a name gives a salt, the structure may show the parent alone. One block for each compound: values may come before it.
Columns and labels:
[1] = target: T1, purified human LAL (phLAL) (Homo sapiens, UniProt P38571); assay: In vitro LAL activity assay; format: biochemical; conditions: 10 μM compound; Supplemental Figures 1 and 2
T1 sequence (P38571 77-399): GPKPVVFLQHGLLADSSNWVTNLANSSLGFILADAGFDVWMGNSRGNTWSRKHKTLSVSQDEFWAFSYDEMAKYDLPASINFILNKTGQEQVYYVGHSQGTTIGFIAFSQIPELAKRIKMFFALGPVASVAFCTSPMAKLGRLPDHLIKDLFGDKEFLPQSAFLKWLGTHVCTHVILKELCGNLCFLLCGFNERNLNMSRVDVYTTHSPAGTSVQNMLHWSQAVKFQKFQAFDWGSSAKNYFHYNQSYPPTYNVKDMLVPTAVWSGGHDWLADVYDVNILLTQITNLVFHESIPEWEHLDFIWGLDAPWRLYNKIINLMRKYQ

[2] = tested on: NPC1- or NPC2-defective mice; conditions: ref 5a, 9; cited from earlier work
phLAL [3] = target: T2, phLAL (Homo sapiens, UniProt P38571); conditions: earlier study; cited from earlier work
T2 sequence (P38571 77-399): T1 sequence (P38571 77-399)

LAL = target: T3, LAL (Homo sapiens, UniProt P38571); assay: LAL activity in lysates of compound-treated cells; format: cell-based; conditions: for inhibition of LAL in cell lysates: cells treated continuously ~4 days, Figure 4A; for inhibition of LAL in cell lysates after withdrawal: ~3 days treatment, ~1 day recovery in growth medium, Figure 4B
T3 sequence (P38571 77-399): T1 sequence (P38571 77-399)

[4] = target: T1, purified human LAL (phLAL); conditions: previous studies; cited from earlier work
NPC1 mutant cells = assay: Filipin LSO assay of cholesterol accumulation; format: cell-based, human; conditions: ~3 days treatment, Figure 4C
Outline: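 Compound-treated cells (~3 days) stained with filipin. Automated fluorescence imaging at 4 (10×) or 9 (20×) sites per well, 2×2 binning, laser autofocus per site, 12-bit images. After background correction, LSO ratio is integrated thresholded filipin fluorescence within LSOs, normalised to total cell area defined by low-threshold filipin signal.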

[5] = tested on: apparently normal human fibroblasts; assay: LipidTOX green neutral lipid accumulation; format: cell-based; conditions: normal cells, ~3 days treatment; Figure 4D
Outline: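 Normal human fibroblasts kept in MEM (2.2 g/L bicarbonate, 10% FBS) and treated with compound for ~3 days. Stained with LipidTOX green and imaged at 482/35 nm excitation, 536/40 nm emission, 20× 0.5 NA objective, with autofocus per site. LSO ratio is thresholded LipidTOX fluorescence within LSOs, normalised to total cell area from low-threshold filipin signal.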

[6] = target: T1, purified human LAL (phLAL); assay: Lineweaver-Burk analysis of LAL inhibition; format: biochemical; conditions: 30 min pre-incubation at 37 °C, 4MUO at various concentrations
Outline: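 Recombinant purified human LAL pre-incubated with compound for 30 min at 37 °C in 200 mM sodium acetate pH 5.5, 0.02% Tween-20. Started with varied 4-methylumbelliferyl oleate in Triton X-100 and followed by fluorescence (355/450 nm) for 45 min. Compound levels given as final. Double-reciprocal plots fitted by linear regression, two independent experiments.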

many lipases = conditions: cited from earlier work
phLAL [7] = target: T2, phLAL; assay: Time-dependence of LAL inhibition; format: biochemical; conditions: pre-incubation at 833 nM, 500 nM final, 37 °C; Figure 3

inhibition of LAL activity at 10 μM [1]: None of these carbamates inhibited LAL
Compound: Cl.NCCCCCCNC(=O)OCc1ccccc1 [benzyl N-(6-aminohexyl) carbamate hydrochloride]

inhibition of LAL in cell lysates (LAL): least potent
inhibition of LAL in cell lysates after withdrawal (LAL): least potent
Compound: O=C(Oc1nsnc1N1CCOCC1)N1CCOCC1 [Compound 15]
decrease in cholesterol accumulation (NPC1 mutant cells): least potent
time-dependence of inhibition upon pre-incubation with phLAL (phLAL [3]): some time-dependence of inhibition
potency and specificity towards LAL [4]: significant potency and specificity towards LAL
increase in neutral lipid accumulation [5]: least potent

type of inhibition [6]: apparent competitive inhibitor
Compound: O=C(Oc1nsnc1N1CCCCC1)N1CCOCC1 [Compound 13]
time-dependence of inhibition upon pre-incubation with phLAL (phLAL [3]): some time-dependence of inhibition
potency and specificity towards LAL [4]: significant potency and specificity towards LAL

inhibition of LAL in cell lysates after withdrawal (LAL): maximal potency
Compound: O=C(Oc1nsnc1N1CCCCCC1)N1CCCCC1 [Compound 16]
inhibition of LAL in cell lysates (LAL): much higher level of inhibition of LAL upon cell lysis than 11, 13, 15, and 17

inhibition of LAL activity at 10 μM [1]: None of these carbamates inhibited LAL
Compound: COc1ccccc1OCC(O)COC(N)=O (stereo not drawn) [guaiacol glyceryl ether carbamate]

inhibition of LAL in cell lysates after withdrawal (LAL): maximal potency
Compound: O=C(Oc1nsnc1N1CCCC1)N1CCCCC1 [Compound 10, 4-(Pyrrolidin-1-yl)-1,2,5-thiadiazol-3-yl piperidine-1-carboxylate]
pre-incubation time-dependence of inhibition (phLAL [7]): significantly higher time-dependence than other compounds
inhibition of LAL in cell lysates (LAL): much higher level of inhibition of LAL upon cell lysis than 11, 13, 15, and 17

inhibition of LAL in cell lysates after withdrawal (LAL): maximal potency
Compound: O=C(Oc1nsnc1N1CCCCC1)N1CCCCC1 [Compound 12]
decrease in cholesterol accumulation (NPC1 mutant cells): most potent
inhibition of LAL in cell lysates (LAL): much higher level of inhibition of LAL upon cell lysis than 11, 13, 15, and 17
increase in neutral lipid accumulation [5]: most potent

Further lines, the compound ahead of its results:

Compound: CN(C)C(=O)Oc1cccc([N+](C)(C)C)c1 [neostigmine methyl sulfate]
inhibition of LAL activity at 10 μM [1]: None of these carbamates inhibited LAL

Compound: CNC(=O)Oc1ccc2c(c1)[C@]1(C)CCN(C)[C@@H]1N2C [eserine]
inhibition of LAL activity at 10 μM [1]: None of these carbamates inhibited LAL

Compound: CN1CCC(OC(=O)Nc2ccc(F)cc2)CC1 [1-methyl-4-piperidinyl-N-(4-fluorophenyl) carbamate]
inhibition of LAL activity at 10 μM [1]: None of these carbamates inhibited LAL

Compound: β-cyclodextrins
accumulation of cholesterol and other lipids in LSOs [2]: significant reduction
lifespan [2]: significantly extends lifespan

Compound: O=C(Oc1nsnc1N1CCOCC1)N1CCCCC1 [Compound 14]
time-dependence of inhibition upon pre-incubation with phLAL (phLAL [3]): some time-dependence of inhibition
inhibition of LAL in cell lysates (LAL): much higher level of inhibition of LAL upon cell lysis than 11, 13, 15, and 17
potency and specificity towards LAL [4]: significant potency and specificity towards LAL

Compound: COC(N)=O [methyl carbamate]
inhibition of LAL activity at 10 μM [1]: None of these carbamates inhibited LAL

Compound: CCCCCCCCCCC[C@@H](C[C@@H]1OC(=O)[C@H]1CCCCCC)OC(=O)[C@H](CC(C)C)NC=O [orlistat]
inhibition of lipases (many lipases): potent inhibitor of many lipases
